According to ChEMBL document CHEMBL1143109, “Discovery of novel orally active ureido NPY Y5 receptor antagonists” (Bioorg Med Chem Lett, 2008):
Activity calls are given as the source filed them. No cut-off for these calls is given here.

Key:
[1] = Inhibition of calcium channel at 10 uM
Summary of the method: (§1)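 Counterscreen panel of 60 receptors, enzymes and ion channels; inhibition of binding measured at 10 µM.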

[2] = Ratio of drug level in brain to plasma in po dosed rat; assay type: ADME, organism-based; details: read-out: BPR
[3] = Half life in iv dosed rat; assay type: ADME, organism-based; details: in vivo
[4] = test system: Rattus norvegicus; test: Increase in lean body mass in Sprague-Dawley DIO rat at 10 mg/kg/day, po after 28 days; assay type: functional, organism-based
Summary of the method: (§2)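 DIO rats weighing 700–800 g at start, n = 12/group, food and water ad libitum. Compound admixed into low fat diet for 28 days; delivered doses (1, 3 or 10 mg/kg/day) calculated from food consumption. Body composition by DEXA scanning, expressed as percent change from day 0 baseline; average plasma levels taken at the 10 mg/kg/day dose.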

[5] = molecular target: 5-hydroxytryptamine receptor 7 (Homo sapiens) (UniProt P34969); test: Inhibition of 5HT7 receptor at 10 uM; summary of the method: as §1
Chain of 5-hydroxytryptamine receptor 7 (Homo sapiens) (P34969 whole entry): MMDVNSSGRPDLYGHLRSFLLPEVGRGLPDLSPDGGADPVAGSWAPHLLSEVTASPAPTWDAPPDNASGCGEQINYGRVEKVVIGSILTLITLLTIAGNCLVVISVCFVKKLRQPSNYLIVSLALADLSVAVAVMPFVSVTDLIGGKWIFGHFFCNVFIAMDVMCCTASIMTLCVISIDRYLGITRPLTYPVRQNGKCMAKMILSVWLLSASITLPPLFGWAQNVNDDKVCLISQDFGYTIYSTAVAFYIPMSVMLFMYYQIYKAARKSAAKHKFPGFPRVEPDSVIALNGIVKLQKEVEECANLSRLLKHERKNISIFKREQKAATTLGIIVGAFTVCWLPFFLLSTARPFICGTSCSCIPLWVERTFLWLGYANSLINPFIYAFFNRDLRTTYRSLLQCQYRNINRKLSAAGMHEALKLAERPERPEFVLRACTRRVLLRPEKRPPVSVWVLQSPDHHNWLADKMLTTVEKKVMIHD

[6] = molecular target: 5-hydroxytryptamine receptor 5A (Homo sapiens) (UniProt P47898); test: Inhibition of 5HT5A receptor at 10 uM; summary of the method: as §1
Chain of 5-hydroxytryptamine receptor 5A (Homo sapiens) (P47898 whole entry): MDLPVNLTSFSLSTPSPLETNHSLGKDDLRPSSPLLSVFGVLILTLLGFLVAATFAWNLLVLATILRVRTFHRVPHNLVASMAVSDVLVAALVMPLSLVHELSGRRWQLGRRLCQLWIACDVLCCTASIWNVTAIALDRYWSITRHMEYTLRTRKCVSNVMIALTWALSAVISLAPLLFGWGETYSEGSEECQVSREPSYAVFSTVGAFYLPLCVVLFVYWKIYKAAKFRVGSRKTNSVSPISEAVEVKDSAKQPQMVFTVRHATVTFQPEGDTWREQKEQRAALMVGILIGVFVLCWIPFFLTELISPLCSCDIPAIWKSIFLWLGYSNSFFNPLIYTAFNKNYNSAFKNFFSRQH

[7] = molecular target: T1, Neuropeptide Y receptor type 1 (Homo sapiens, UniProt P25929); test: Binding affinity to human NPY Y1 receptor
T1 sequence (P25929 whole entry): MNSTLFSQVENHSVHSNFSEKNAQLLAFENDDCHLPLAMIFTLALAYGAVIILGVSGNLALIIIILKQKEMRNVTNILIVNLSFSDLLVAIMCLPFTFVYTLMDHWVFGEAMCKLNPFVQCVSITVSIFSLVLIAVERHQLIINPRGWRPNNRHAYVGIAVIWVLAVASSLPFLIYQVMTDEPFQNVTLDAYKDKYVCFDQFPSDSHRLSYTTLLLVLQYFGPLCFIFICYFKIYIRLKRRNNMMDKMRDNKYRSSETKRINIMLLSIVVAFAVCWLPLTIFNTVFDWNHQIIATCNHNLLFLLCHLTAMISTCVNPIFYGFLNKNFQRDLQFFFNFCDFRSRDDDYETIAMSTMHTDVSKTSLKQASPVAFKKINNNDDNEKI

[8] = Inhibition of potassium channel at 10 uM; summary of the method: as §1
[9] = molecular target: 5-hydroxytryptamine receptor 2B (Homo sapiens) (UniProt P41595); test: Inhibition of 5HT2B receptor at 10 uM; summary of the method: as §1
Chain of 5-hydroxytryptamine receptor 2B (Homo sapiens) (P41595 whole entry): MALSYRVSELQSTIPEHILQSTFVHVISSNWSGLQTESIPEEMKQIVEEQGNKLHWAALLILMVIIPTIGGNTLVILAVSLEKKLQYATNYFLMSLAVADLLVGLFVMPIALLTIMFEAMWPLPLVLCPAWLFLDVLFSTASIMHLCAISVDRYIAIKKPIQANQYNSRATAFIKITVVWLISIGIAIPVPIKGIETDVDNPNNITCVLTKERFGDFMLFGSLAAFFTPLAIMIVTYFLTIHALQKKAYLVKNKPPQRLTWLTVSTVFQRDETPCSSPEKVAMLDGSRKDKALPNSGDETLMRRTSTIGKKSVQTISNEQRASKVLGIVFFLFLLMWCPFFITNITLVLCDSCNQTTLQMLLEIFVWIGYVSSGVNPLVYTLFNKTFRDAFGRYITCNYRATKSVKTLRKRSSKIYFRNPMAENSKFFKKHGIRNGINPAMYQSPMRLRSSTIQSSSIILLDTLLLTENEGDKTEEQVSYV

[10] = molecular target: Sodium-dependent serotonin transporter (Homo sapiens) (UniProt P31645); test: Inhibition of serotonin transporter at 10 uM; summary of the method: as §1
Chain of Sodium-dependent serotonin transporter (Homo sapiens) (P31645 whole entry, looked up): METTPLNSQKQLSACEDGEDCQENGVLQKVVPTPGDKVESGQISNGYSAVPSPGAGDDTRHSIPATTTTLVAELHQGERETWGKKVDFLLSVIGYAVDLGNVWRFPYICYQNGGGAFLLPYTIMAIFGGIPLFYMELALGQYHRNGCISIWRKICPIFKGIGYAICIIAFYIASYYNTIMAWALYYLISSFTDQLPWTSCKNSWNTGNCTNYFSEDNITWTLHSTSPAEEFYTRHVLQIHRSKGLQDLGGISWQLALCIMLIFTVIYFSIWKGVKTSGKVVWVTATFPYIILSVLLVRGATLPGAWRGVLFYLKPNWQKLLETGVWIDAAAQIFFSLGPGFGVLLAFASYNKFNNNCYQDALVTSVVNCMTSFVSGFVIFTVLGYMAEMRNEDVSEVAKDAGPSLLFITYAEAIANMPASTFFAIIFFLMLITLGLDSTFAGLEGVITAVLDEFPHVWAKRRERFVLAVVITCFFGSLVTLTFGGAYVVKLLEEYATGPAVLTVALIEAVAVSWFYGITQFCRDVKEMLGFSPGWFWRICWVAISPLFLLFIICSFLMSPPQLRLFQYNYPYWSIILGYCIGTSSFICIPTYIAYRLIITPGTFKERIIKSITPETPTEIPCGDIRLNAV

[11] = molecular target: Sodium-dependent dopamine transporter (Homo sapiens) (UniProt Q01959); test: Inhibition of dopamine transporter at 10 uM; summary of the method: as §1
Chain of Sodium-dependent dopamine transporter (Homo sapiens) (Q01959 whole entry): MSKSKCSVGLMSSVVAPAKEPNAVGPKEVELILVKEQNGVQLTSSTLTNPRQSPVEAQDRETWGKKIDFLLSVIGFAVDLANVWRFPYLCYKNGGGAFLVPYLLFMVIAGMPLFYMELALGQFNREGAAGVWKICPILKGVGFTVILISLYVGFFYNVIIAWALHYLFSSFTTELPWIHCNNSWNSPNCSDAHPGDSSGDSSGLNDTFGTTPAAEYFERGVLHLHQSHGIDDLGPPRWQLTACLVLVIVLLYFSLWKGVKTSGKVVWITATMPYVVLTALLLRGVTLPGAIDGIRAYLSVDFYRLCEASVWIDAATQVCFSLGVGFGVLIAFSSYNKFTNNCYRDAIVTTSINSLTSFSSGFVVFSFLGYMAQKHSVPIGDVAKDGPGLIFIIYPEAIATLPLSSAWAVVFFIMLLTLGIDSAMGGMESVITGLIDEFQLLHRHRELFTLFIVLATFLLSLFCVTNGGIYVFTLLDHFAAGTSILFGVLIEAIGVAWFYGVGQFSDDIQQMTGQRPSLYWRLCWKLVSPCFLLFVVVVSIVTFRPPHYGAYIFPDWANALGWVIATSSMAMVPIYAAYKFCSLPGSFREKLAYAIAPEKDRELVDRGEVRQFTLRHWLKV

[12] = molecular target: 5-hydroxytryptamine receptor 2A (Homo sapiens) (UniProt P28223); test: Inhibition of 5HT2A receptor at 10 uM; summary of the method: as §1
Chain of 5-hydroxytryptamine receptor 2A (Homo sapiens) (P28223 whole entry): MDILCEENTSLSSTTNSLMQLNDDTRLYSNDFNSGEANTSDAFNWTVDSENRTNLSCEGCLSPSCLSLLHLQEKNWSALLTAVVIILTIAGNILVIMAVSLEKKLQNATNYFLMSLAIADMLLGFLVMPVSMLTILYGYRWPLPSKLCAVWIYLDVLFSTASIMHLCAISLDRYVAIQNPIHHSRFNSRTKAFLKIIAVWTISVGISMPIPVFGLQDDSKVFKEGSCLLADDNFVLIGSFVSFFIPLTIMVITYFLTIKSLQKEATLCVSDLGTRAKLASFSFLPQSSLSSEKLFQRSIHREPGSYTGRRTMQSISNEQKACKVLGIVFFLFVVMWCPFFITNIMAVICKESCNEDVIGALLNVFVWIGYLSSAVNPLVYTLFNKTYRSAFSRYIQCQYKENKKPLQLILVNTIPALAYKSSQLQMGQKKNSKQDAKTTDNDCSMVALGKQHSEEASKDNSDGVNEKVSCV

[13] = molecular target: T2, 5-hydroxytryptamine receptor 2C (Homo sapiens) (UniProt P28335); test: Inhibition of 5HT2C receptor at 10 uM; summary of the method: as §1
T2 sequence (whole entry): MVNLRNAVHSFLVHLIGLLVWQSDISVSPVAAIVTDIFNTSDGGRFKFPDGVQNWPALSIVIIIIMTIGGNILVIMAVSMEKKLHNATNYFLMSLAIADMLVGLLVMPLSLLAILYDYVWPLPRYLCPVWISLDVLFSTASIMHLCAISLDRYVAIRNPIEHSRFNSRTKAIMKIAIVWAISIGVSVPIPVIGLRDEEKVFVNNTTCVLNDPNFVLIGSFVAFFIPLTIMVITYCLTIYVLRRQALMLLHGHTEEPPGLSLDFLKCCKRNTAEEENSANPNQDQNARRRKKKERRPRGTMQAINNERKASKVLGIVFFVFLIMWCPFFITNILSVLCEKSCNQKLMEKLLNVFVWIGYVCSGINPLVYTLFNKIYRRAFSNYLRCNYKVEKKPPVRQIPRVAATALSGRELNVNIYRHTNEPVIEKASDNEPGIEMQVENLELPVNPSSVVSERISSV

[14] = Bioavailability in Beagle dog; assay type: ADME, organism-based, Canis lupus familiaris; details: in vivo
[15] = Bioavailability in po dosed rat; assay type: ADME, organism-based; details: in vivo
[16] = molecular target: Neuropeptide Y receptor type 4 (Homo sapiens, UniProt P50391); test: Binding affinity to human NPY Y4 receptor
Chain of Neuropeptide Y receptor type 4 (P50391 whole entry): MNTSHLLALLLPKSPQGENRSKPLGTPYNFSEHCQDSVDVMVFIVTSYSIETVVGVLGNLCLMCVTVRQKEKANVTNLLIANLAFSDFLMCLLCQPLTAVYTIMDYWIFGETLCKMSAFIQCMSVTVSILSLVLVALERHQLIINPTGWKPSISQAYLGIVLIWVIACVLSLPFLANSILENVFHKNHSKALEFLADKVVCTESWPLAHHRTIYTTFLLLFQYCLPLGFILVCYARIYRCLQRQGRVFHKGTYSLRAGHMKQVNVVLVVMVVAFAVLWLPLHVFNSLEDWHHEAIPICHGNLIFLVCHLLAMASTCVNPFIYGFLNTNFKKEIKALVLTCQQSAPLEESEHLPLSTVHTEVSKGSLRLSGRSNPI

[17] = test system: Rattus norvegicus; test: Blockade of D-Trp[34]-NPY-induced food intake in po dosed rat; assay type: functional
[18] = Inhibition of chloride channel at 10 uM; summary of the method: as §1
[19] = test system: Rattus norvegicus; test: Reduction in food intake in Sprague-Dawley DIO rat at 10 mg/kg/day, po after 28 days relative to control; assay type: functional, organism-based; summary of the method: as §2
[20] = Half life in Beagle dog; assay type: ADME, organism-based, Canis lupus familiaris; details: in vivo
[21] = test system: GABA transporter; test: Inhibition of GABA transporter at 10 uM
[22] = molecular target: 5-hydroxytryptamine receptor 6 (Homo sapiens) (UniProt P50406); test: Inhibition of 5HT6 receptor at 10 uM; summary of the method: as §1
Chain of 5-hydroxytryptamine receptor 6 (Homo sapiens) (P50406 whole entry): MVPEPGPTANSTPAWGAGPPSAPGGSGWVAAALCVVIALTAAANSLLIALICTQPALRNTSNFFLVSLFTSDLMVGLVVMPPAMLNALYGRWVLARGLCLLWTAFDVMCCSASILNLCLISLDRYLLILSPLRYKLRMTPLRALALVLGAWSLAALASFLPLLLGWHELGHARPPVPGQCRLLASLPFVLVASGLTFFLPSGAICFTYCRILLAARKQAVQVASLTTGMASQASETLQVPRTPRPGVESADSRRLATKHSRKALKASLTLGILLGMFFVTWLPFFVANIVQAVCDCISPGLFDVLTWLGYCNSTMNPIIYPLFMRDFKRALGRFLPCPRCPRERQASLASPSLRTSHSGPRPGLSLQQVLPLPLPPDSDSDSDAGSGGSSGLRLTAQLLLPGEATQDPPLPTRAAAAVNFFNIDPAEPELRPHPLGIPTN

[23] = molecular target: Sodium-dependent noradrenaline transporter (Homo sapiens) (UniProt P23975); test: Inhibition of norepinephrine transporter at 10 uM; summary of the method: as §1
Chain of Sodium-dependent noradrenaline transporter (Homo sapiens) (P23975 whole entry): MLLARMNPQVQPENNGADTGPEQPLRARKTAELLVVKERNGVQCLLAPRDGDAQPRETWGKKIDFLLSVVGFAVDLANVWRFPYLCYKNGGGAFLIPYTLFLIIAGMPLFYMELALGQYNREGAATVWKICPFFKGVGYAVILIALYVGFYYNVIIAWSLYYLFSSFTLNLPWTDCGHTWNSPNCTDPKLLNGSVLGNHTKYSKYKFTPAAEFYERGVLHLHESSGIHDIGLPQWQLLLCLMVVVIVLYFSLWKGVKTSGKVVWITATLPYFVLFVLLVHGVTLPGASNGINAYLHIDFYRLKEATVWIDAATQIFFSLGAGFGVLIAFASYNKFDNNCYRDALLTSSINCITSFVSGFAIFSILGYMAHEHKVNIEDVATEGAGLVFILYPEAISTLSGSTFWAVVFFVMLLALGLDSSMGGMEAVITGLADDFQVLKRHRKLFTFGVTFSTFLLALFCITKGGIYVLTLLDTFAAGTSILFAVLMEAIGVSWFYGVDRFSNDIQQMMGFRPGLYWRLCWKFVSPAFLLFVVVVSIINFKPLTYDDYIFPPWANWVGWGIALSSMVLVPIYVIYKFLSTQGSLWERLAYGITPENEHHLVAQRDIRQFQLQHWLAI

[24] = molecular target: T3, Neuropeptide Y receptor type 2 (Homo sapiens, UniProt P49146); test: Binding affinity to human NPY Y2 receptor
T3 sequence (P49146 whole entry): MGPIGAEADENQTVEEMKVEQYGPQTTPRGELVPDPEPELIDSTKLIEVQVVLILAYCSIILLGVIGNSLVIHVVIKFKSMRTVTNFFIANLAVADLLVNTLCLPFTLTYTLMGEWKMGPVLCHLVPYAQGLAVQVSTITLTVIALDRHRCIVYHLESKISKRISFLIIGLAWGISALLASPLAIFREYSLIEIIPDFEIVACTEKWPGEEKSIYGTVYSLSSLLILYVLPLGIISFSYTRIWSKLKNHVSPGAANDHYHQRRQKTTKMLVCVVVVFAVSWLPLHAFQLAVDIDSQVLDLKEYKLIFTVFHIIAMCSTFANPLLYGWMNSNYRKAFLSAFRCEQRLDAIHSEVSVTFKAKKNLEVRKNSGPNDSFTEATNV

[25] = organism: Rattus norvegicus; test: Antagonism of galanin-induced food intake in rat; assay type: functional, organism-based
[26] = Inhibition of sodium channel at 10 uM; summary of the method: as §1
[27] = Drug level in plasma of Sprague-Dawley DIO rat at 10 mg/kg/day, po after 28 days; assay type: ADME, organism-based; parameters: route oral; summary of the method: as §2
[28] = molecular target: Neuropeptide Y receptor type 5 (Homo sapiens, UniProt Q15761); test: Displacement of [125]PYY from human chimeric NPY Y5 receptor expressed in CHOK1 cells; assay type: cell-based; details: cho-k1
Chain of Neuropeptide Y receptor type 5 (Q15761 whole entry, looked up): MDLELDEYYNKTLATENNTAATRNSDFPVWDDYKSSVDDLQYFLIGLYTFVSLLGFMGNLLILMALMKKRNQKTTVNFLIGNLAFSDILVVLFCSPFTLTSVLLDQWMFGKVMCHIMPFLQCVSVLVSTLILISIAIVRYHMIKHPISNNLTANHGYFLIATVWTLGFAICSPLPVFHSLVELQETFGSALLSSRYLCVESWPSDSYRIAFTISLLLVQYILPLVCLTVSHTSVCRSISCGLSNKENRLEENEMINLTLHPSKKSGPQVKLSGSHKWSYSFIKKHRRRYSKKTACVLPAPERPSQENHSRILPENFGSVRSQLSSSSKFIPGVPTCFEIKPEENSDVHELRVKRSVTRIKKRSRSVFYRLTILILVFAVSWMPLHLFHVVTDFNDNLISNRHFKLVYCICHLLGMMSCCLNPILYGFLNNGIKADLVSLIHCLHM
Summary of the method: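 Binding to human chimeric Y5 receptor expressed in CHO-K1 cells; Ki values are the average of two determinations.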

SMILES: CC(=O)N1CCC(N(C)C(=O)N[C@H]2CC[C@H](c3cc(F)cc(F)c3)CC2)CC1
- inhibition [1]: < 25%
- Kp [2]: 0.3
- half-life [3]: 84 min
- Activity [4]: Active
- inhibition [5]: < 10%
- inhibition [6]: < 10%
- Ki [7]: > 10 µM
- inhibition [8]: < 25%
- inhibition [9]: < 10%
- inhibition [10]: < 10%
- inhibition [11]: < 10%
- inhibition [12]: < 10%
- inhibition [13]: < 10%
- bioavailability [14]: 94%
- bioavailability [15]: 100%
- Ki [16]: > 10 µM
- ED50 [17]: 2.3 mg/kg
- inhibition [18]: < 25%
- Activity [19]: Dose-dependent effect
- half-life [20]: 1440 min
- inhibition [21]: < 10%
- inhibition [22]: < 10%
- inhibition [23]: < 10%
- Ki [24]: > 10 µM
- Activity [25]: inactive
- inhibition [26]: < 25%
- concentration at 672 h [27]: 13 µM
- Ki [28]: 1.8 nM
